This is an account of results in ChEMBL document CHEMBL3632461 (J Med Chem, 2015).

For orientation: half-life means how long it takes for the measured level to halve. Usually IC50 stands for the concentration at which inhibition is half-maximal. In general, fraction unbound refers to free concentration divided by total concentration. Usually Tmax stands for the time at which the peak concentration occurs.

For series [1], the target named is T1, Thyroid peroxidase (Homo sapiens) (UniProt P07202).
T1 sequence (whole entry): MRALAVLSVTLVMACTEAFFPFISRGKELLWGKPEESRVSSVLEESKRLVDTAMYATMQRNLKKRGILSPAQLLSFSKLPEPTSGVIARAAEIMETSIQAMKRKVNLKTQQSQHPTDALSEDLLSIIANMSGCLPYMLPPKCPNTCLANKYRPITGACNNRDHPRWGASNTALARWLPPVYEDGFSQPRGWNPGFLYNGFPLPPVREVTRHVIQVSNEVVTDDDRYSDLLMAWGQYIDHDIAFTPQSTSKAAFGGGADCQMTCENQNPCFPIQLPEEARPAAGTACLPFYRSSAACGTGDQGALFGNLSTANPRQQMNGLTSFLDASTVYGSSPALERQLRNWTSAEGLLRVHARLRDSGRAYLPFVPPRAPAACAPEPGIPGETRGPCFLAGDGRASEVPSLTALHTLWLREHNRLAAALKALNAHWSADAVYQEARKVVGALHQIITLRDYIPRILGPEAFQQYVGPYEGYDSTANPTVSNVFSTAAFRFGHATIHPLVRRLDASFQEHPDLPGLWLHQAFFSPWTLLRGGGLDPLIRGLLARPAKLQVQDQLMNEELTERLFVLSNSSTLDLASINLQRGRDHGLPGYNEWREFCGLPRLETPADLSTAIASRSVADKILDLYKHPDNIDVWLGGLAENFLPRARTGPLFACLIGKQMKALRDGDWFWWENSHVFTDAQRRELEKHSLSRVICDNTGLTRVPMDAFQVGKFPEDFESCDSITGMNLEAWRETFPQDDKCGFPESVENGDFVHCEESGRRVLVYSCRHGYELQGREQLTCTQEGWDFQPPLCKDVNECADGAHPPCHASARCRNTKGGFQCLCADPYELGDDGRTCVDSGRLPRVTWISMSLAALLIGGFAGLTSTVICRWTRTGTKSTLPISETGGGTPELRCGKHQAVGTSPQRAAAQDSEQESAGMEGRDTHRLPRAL
The series can be described thus: Inhibition of TPO (unknown origin) using Amplex Red as substrate assessed as formation of resorufin by measuring ratio of Kinact to Ki measured every 20 secs by spectrophotometric analysis. In a few lines: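 Amplex Red oxidation to resorufin in 50 mM sodium phosphate pH 7.4, 150 mM NaCl, 1 mM DTPA, 2 μM H2O2, 30 μM Amplex Red, 2% DMSO. Reaction started by adding TPO. Background rate measured with bovine catalase added and subtracted. Fluorescence (ex 530/em 580) read every 20 s at room temperature. kinact/KI taken from initial rates over the first 300 s. Geometric mean of at least two experiments.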

A short description of series [2]: Elimination half life in cynomolgus monkey at 1 mg/kg, iv and 3 or 5 mg/kg, po. The format is ADME, organism-based, Macaca fascicularis. To be noted: in vivo. The procedure, abridged: (§1)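 Male CD-1 mice (25−35 g), cannulated Wistar-Han rats (250 g), beagle dogs (12 kg) and cynomolgus monkeys (7 kg), fasted overnight and fed 1.0 or 2.0 h after dosing. iv 1 mg/kg in saline or 12% sulfobutyl ether β-cyclodextrin; po 3 or 5 mg/kg in 0.5% methylcellulose. Parameters calculated from plasma concentration−time data; mean ± SD for n = 3, individual values for n = 2.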

Series [3] is described as follows: Drug excretion in Wistar rat urine at 1 mg/kg, iv. It is filed as ADME, organism-based. To be noted: read-out: Drug excretion. The procedure, abridged:
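Male animals (beagle dogs 12 kg, Wistar-Han rats 250 g, cynomolgus monkeys 7 kg), fasted overnight and fed 1.0 or 2.0 h after dosing, water ad libitum. Dosed iv at 1 mg/kg in saline or 12% sulfobutyl ether β-cyclodextrin. Fraction of the iv dose excreted unchanged in urine.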

Series [4] can be described thus: Plasma clearance in cynomolgus monkey at 1 mg/kg, iv and 3 or 5 mg/kg, po. It is filed as ADME, organism-based, Macaca fascicularis. In a few lines: as §1
Series [5] has as its target Cytochrome P450 2C9 (Homo sapiens, UniProt P11712). The series can be described thus: Reversible inhibition of CYP2C9 in human liver microsomes by LC-MS/MS analysis. The format is ADME. In a few lines: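 Reversible inhibition of the major CYP enzymes tested in human liver microsomes using established protocols.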
For orientation: Liver microsomes are vesicles of endoplasmic reticulum, rich in cytochrome P450 enzymes.

The target in series [6] is T2, Cytochrome P450 1A2 (Homo sapiens, UniProt P05177).
T2 sequence (P05177 whole entry): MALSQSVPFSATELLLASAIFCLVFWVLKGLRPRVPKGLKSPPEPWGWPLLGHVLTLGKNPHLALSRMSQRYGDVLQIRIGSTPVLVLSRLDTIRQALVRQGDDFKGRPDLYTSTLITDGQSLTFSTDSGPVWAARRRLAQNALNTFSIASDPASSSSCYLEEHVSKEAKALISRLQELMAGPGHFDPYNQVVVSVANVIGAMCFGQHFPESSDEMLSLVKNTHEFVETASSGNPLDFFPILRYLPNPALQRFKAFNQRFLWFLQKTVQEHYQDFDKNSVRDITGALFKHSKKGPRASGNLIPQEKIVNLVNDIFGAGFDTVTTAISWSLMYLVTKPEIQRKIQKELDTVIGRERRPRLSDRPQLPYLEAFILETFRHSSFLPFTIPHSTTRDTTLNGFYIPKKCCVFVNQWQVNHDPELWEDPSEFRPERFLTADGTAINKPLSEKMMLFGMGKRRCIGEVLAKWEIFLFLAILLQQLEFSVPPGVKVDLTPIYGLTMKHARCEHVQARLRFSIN
Put plainly: Time-dependent inhibition of CYP1A2 in human liver microsomes. The format is ADME. In a few lines: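 Time- and concentration-dependent CYP inhibition assessed by an IC₅₀ shift assay in human liver microsomes.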

Series [7] can be described thus: Fraction unbound in human plasma at 2 uM by equilibrium dialysis method. The format is ADME, cell-free. The procedure, abridged:
(§2)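 Compound at 2 μM in mouse, rat, dog, monkey or human plasma; unbound fraction measured by equilibrium dialysis and reported as a mean.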

The nature of series [8]: Fraction unbound in dog plasma at 2 uM by equilibrium dialysis method. The format is ADME, cell-free, Canis lupus familiaris. The procedure, abridged:
as §2

A short description of series [9]: Volume of distribution at steady state in CD-1 mouse at 1 mg/kg, iv and 3 or 5 mg/kg, po. It is filed as ADME, organism-based. Particulars: in vivo, read-out: Vdss. The procedure, abridged: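 Male mice, rats, dogs and cynomolgus monkeys, fasted overnight, fed after dosing. Intravenous dose 1 mg/kg in saline or 12% sulfobutyl ether β-cyclodextrin; oral arm 3 or 5 mg/kg in 0.5% methylcellulose. Steady-state volume derived from plasma concentration−time data; mean ± SD for n = 3, individual values for n = 2.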

Series [10] in a line: Fraction unbound in mouse plasma at 2 uM by equilibrium dialysis method. It is filed as ADME, cell-free. In a few lines:
as §2

Series [11] deals with Hepatocyte. Put plainly: Metabolic stability in cryopreserved human hepatocytes assessed as GSH adduct formation. It is filed as ADME, cell-based. The procedure, abridged: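 Incubation in NADPH-supplemented human liver microsomes or cryopreserved human hepatocytes, examined for glutathione adduct formation.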
A short description of series [12]: Tmax in cynomolgus monkey at 3 or 5 mg/kg, po. The format is ADME, organism-based, Macaca fascicularis. Particulars: in vivo. In a few lines: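 Male animals (CD-1 mice 25−35 g, cannulated Wistar-Han rats 250 g, beagle dogs 12 kg, cynomolgus monkeys 7 kg), fasted overnight and fed 1.0 or 2.0 h after dosing, water ad libitum. Oral dose 3 or 5 mg/kg in 0.5% methylcellulose. Parameters calculated from plasma concentration−time data; mean ± SD for n = 3, individual values for n = 2.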

The nature of series [13]: Fraction unbound in monkey plasma at 2 uM by equilibrium dialysis method. It is filed as ADME, cell-free, Macaca mulatta. Particulars: rhesus monkey. The procedure, abridged: as §2
Background: Equilibrium dialysis compares concentrations on both sides of a semipermeable membrane.

Chain of Cytochrome P450 2C9 (P11712 whole entry): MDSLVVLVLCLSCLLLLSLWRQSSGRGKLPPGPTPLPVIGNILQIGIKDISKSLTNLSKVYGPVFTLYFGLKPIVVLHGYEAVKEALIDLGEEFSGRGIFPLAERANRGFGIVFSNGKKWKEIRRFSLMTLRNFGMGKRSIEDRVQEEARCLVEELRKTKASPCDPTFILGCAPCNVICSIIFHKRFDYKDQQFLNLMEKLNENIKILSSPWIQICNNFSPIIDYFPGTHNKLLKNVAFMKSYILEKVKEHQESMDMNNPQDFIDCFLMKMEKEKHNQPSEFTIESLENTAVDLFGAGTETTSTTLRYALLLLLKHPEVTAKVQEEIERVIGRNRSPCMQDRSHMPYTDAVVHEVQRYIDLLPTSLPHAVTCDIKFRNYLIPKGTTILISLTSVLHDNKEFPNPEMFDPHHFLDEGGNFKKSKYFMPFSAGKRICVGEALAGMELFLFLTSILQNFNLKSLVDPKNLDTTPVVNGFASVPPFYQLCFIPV

Regarding `COc1ccc(-c2cc(=O)[nH]c(=S)n2CCN)c(OC)c1`, the log(ratio) in series [1] is under 0.5.
On to `COc1ccc(-c2cc(=O)[nH]c(=S)n2CC(N)=O)c(OC)c1`, for which the log(ratio) in series [1] is under 0.5.
`COc1ccc(Cl)cc1-c1cc(=O)[nH]c(=S)n1CC(N)=O` [PF-06282999]: the half-life in series [2] was 3.28 h. For the same molecule, the dose excreted in [3] is 26%. In [4], this molecule gave a clearance of 10.3 mL/min/kg. In addition, the IC50 in series [5] and in [6] was over 100 µM throughout. Moreover, the fraction unbound at 2 µM turned out to be 0.376 in series [7], 0.46 in series [8], 0.451 in series [10] and 0.536 in [13]. In series [9], the Vd was 0.9 L/kg. Moreover, in series [11], the Stability result was “Stable”. In addition, the time to peak (Tmax) in series [12] was 1.5 h.
For the molecule `COc1ccc(-c2cc(=O)[nH]c(=S)n2CCO)c(OC)c1`, the log(ratio) in [1] was under 0.5.
Still for that read-out and setting: with `COc1ccc(OC)c(-c2cc(=O)[nH]c(=S)n2CC(N)=O)c1` the figure was under 0.5.
